Screening results deposited in PubChem BioAssay by several laboratories.
In the library only some 3.7% were active in any assay of this set; here they are far more common.
NPY-Y2 PAM-ag: NPY-Y2 potentiators or agonists, primary screen, cell-based; cells expressing NPY-Y2, potentiator/agonist read-out; activation, % at 3.6 µM; 220,000 compounds, 0.45% hits; in the data active means activation above about 27%;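 further: cells stimulated with NPY near EC25 plus isoproterenol at EC100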
NPY-Y1 PAM-ag: NPY-Y1 receptor potentiators or agonists, primary screen, cell-based. Neuropeptide Y receptor type 1 (Homo sapiens), P25929. NPY-Y1 expressing cells, potentiator/agonist activation. activation, % at 3.6 µM. 220,000 compounds, 0.37% hits. AID 1304, 2008; in the data active means activation above about 33%, passing the limit was not always enough;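 further: cells stimulated with NPY at EC10 then isoproterenol at EC100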
KCC2 mod: KCC2 cotransporter modulators, thallium flux, primary screen, cell-based, HEK293 KCC2, FluoZin-2 fluorescence, MLSMR | Solute carrier family 12 member 5 (Homo sapiens), Q9H2X9 | KCC2 cells, thallium flux FluoZin-2 fluorescence | B-score of Tl+ flux slope (higher = more flux/activation; lower = inhibition) at 10 µM | 190,000 compounds, 2.2% hits | AID 1456, 2008;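 active means thallium flux slope and its plate-corrected score both differing from the plate sample mean at a set confidence after two filtering rounds, in either direction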;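 further: slope of fluorescence scaled to starting intensity during 10 to 20 s after thallium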
Furin inhibitor: human furin inhibitors, primary screen, biochemical, fluorescence intensity; purified furin, fluorogenic substrate cleavage; AID 463115, 2010; inhibition, % at 20 µM or 30 µM; 220,000 compounds, 0.061% hits; in the data active means inhibition above about 25%
Target sequence (P09958 108-714 limits assumed): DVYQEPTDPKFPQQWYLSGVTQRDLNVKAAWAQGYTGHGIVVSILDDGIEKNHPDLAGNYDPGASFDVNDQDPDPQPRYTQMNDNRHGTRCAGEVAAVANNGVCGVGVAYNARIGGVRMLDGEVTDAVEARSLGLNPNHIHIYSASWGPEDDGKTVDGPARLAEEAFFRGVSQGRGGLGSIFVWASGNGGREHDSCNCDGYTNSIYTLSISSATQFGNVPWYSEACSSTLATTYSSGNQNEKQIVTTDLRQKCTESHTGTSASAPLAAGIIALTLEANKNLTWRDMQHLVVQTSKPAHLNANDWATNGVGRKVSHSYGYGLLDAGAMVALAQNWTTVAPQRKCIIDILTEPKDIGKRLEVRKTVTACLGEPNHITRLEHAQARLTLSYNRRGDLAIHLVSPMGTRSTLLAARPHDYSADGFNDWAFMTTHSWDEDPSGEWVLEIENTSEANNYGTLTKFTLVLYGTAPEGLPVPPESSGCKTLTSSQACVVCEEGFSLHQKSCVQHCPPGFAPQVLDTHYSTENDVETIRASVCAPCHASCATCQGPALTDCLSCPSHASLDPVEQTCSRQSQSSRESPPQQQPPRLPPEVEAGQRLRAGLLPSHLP
NPY-Y1 antag: NPY-Y1 receptor antagonists, primary screen, cell-based; Neuropeptide Y receptor type 1 (Homo sapiens), P25929; HEK293-CNG Y1 cells, membrane potential fluorescence; NPY at EC95, then isoproterenol; inhibition, % at 3.6 µM; 200,000 compounds, 1% hits; AID 1040, 2008;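 active means inhibition above the campaign mean inhibition of all tested compounds plus 3 SD, cut at about 20% in these data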
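Benchmarks – high control isoproterenol alone, low control NPY with isoproterenol · Material – HEK293 Y1/CNG channel cell line · Times – dye 3 h, compound 60 min room temperature, stimulation 45 min · Probe or stimulus – NPY (25 nM), isoproterenol (1 µM), Ro 20-1724 (25 µM) · Evaluation – % inhibition of NPY effect · Signal – fluorescence, membrane potential probe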
NPY-Y2 antag: NPY-Y2 receptor antagonists, primary screen, cell-based. Neuropeptide Y receptor type 2 (Homo sapiens), P49146. 140,000 compounds, 0.99% hits. AID 793, 2007. inhibition, % at 2.7 µM. NPY-Y2 expressing cells, antagonist mode; in the data active means inhibition above about 17%
KCC2 secondary: KCC2 modulators in sodium-free buffer, confirmation, cell-based, HEK293 KCC2, thallium flux, secondary assay. normalised thallium flux (F/F0 slope) at 10 µM. FluoZin2 fluorescence; active compounds read high. shares compounds with KCC2 mod. 3,700 compounds, 15% hits;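 active means thallium flux slope above the same plate's solvent-only control mean plus 3 SD; inconclusive means the two replicate wells disagree; inactive means no significant difference from solvent-only control wells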
KCC2 bumet counter: thallium flux persisting under bumetanide in KCC2 cells, confirmation, counter-screen for KCC2 modulator project, cell-based, HEK293 KCC2, FluoZin2, secondary assay 3; normalized thallium flux at 10 µM; HEK293-KCC2 + bumetanide/ouabain; active compounds read high; 3,700 compounds, 49% hits; shares compounds with KCC2 mod;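 active means thallium entry rate above the same plate's blocked-transporter control wells by more than 3 SD; inconclusive means the two repeat wells disagree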;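 further: raw slope of fluorescence over initial fluorescence between 10 and 20 s after thallium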
KCC2 secondary2: KCC2 modulators without ouabain present, confirmation, cell-based, HEK293 KCC2, thallium flux, FluoZin2, secondary assay 2; shares compounds with KCC2 mod; thallium flux FluoZin2 fluorescence; actives lie on both sides; F/F0 rise rate, 10–20 s post-thallium; normalized thallium flux at 10 µM; 3,700 compounds, 23% hits; AID 1715, 2009;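 active means thallium flux slope more than 3 SD above or below the plate's solvent-only control mean, mostly below; inconclusive means the two repeat wells disagreed; inactive means no significant shift from solvent-only controls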
HEK counter1: thallium flux modulation in parental HEK cells, confirmation, counter-screen for KCC2 modulator project, cell-based, counterscreen 1; 3,700 compounds, 46% hits; thallium flux rate (normalised fluorescence) at 10 µM; AID 1716, 2009; HEK293 parental cells, thallium flux FluoZin2, ouabain; baseline-ratio fluorescence slope, 10–20 s after thallium; shares compounds with KCC2 mod;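 active means thallium flux rate significantly above the same plate's solvent-only control wells, beyond their mean plus 3 SD; inconclusive means the two replicate wells gave conflicting results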
KCC2 retest ouab: KCC2 inhibitors and activators, ouabain retest, confirmation, HEK-KCC2 cells; 3,700 compounds, 48% hits; raw Tl+ flux slope (below DMSO = inhibition, above = activation) at 10 µM; HEK293-KCC2, thallium flux FluoZin2 fluorescence; bidirectional: low = inhibitor, high = activator; AID 1717, 2009; shares compounds with KCC2 mod;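 active means thallium flux slope beyond 3 SD from same-plate DMSO control mean in most replicates, usually higher, sometimes lower; inconclusive means repeat tests gave conflicting results; inactive means no significant difference from controls in most replicates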;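 further: slope of initial-normalized fluorescence between seconds 10 and 20 after thallium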
HEK counter2: native HEK Tl+ uptake effects, second counter-screen – HEK cells, counterscreen 2, counter-screen for KCC2 modulator project, confirmation. shares compounds with KCC2 mod. HEK293 parental, thallium flux FluoZin-2 fluorescence slope. AID 1718, 2009. 3,700 compounds, 33% hits. thallium flux slope at 10 µM;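 active means thallium flux slope above the same plate's solvent-control mean plus 3 SD in both duplicate wells; inconclusive means duplicate wells that disagreed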;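 further: run without ouabain in cells lacking the KCC2 cotransporter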
Hits are given with their value; n = inactive; u = inconclusive; x = no result given.

SMILES | NPY-Y2 PAM-ag | NPY-Y1 PAM-ag | KCC2 mod | Furin inhibitor | NPY-Y1 antag | NPY-Y2 antag | KCC2 secondary | KCC2 bumet counter | KCC2 secondary2 | HEK counter1 | KCC2 retest ouab | HEK counter2
Cc1oc(-c2nc3ccccc3n2C)cc1C(=O)c1ccccc1 | n | n | -2.9 | n | n | n | n | n | n | n | 0.014 | n
O=C(Nc1cccnc1)c1ccc(COc2ccccc2Cl)o1 | n | n | -8.13 | n | n | n | n | u | 0.022 | n | u | n
S=c1[nH]c(-c2ccccc2)cn1/N=C/c1ccc(Br)cc1 | n | n | 54 | n | n | x | 0.011 | 0.04 | n | 0.017 | 0.048 | 0.011
COCCCn1c(SCC(=O)Nc2nnc(C)s2)nnc1-c1ccoc1C | n | n | x | n | n | n | n | n | n | n | n | n
CCOC(=O)c1c(C)nc(C)c(C(=O)OCC)c1-c1ccccc1 | n | n | n | n | n | n | n | n | n | n | n | n
Cc1ccc(C(=O)NCC(=O)OCC(=O)Nc2ccccc2C#N)s1 | n | n | n | n | n | x | x | x | x | x | x | x
COC(=O)c1ccc(Oc2nc(Nc3ccc(C)c(C)c3)nc(N(C)C)n2)cc1 | n | n | n | n | n | n | x | x | x | x | x | x
Cc1cc(/C=N/N2CCN(C)CC2)c(C)n1-c1ccc(Cl)cc1 | n | n | n | n | x | x | x | x | x | x | x | x
N#CC1=C(N)C(C#N)(C#N)C(c2cccnc2)C2CCCC=C12 (stereo unspecified) | n | n | n | n | n | n | x | x | x | x | x | x
O=C(N/N=C1\CCCc2ccccc21)c1cccc([N+](=O)[O-])c1 | n | n | 4.4 | n | n | n | u | 0.023 | n | 0.012 | n | 0.012
CN1CCN(CCCc2c3c(cc4c2CCC4)CCC3)CC1 | n | n | n | n | n | n | x | x | x | x | x | x
CC(=O)c1cccc(NC(=S)NC(=O)c2ccccc2)c1 | n | n | 4.5 | n | n | n | n | 0.02 | n | 0.018 | u | 0.016
Cc1ccc(C2CC2c2n[nH]c(=S)n2-c2cccc(Cl)c2)cc1 (stereo unspecified) | n | n | 5.6 | n | n | n | n | 0.027 | n | 0.011 | u | n
O=C1NC(=S)S/C1=C/c1ccc(Oc2cnccn2)cc1 | n | n | x | n | n | x | 0.012 | 0.038 | n | 0.012 | 0.037 | u
CC1(C)Cc2c(C#N)c(NCCc3ccccc3)nc(-c3ccco3)c2CO1 | n | n | n | n | n | n | n | n | n | n | n | n
Cc1ccc(S(=O)(=O)NN/C(=N/S(=O)(=O)c2ccccc2)c2ccccc2)cc1 | n | n | n | n | n | x | x | x | x | x | x | x
O=C(O)C1=C[C@H](c2ccc(F)cc2)C[C@H](OCCCCO)O1 | x | x | n | n | x | x | x | x | x | x | x | x
Cc1cc(C(=O)CSc2n[nH]c(N)n2)c(C)n1-c1ccc2c(c1)OCO2 | n | n | n | n | n | n | x | x | x | x | x | x
C=CCNc1oc(Cc2cccc3ccccc23)nc1C#N | n | n | -4.6 | n | n | n | n | n | 0.023 | n | u | n
CCOC(=O)Cc1csc(SCC(=O)NC2CCCC(C)C2C)n1 (stereo unspecified) | n | n | n | n | n | n | x | x | x | x | x | x
O=C(NCc1ccco1)c1nc2c(nnn2Cc2cccc(Cl)c2)c(=O)[nH]1 | n | n | -4.7 | n | n | n | n | 0.0058 | u | 0.0063 | 0.014 | n
O=C(NC(=S)Nc1ccc(Cl)cc1)c1ccccc1 | n | n | 76 | n | x | x | 0.016 | 0.052 | n | u | 0.046 | 0.023
COc1cc(OC)nc(NC(=O)CS(=O)(=O)c2ccccc2)n1 | n | n | n | n | n | n | x | x | x | x | x | x
N#Cc1nc(Cc2cccc3ccccc23)oc1NCCN1CCOCC1 | n | n | -4.5 | n | n | n | n | n | 0.023 | n | u | n
O=C(NNc1nc2c(F)cc(F)cc2s1)C1COc2ccccc2O1 (stereo unspecified) | n | n | 5.98 | n | n | x | u | 0.0357 | n | u | 0.0325 | u
SMILES | NPY-Y2 PAM-ag | NPY-Y1 PAM-ag | KCC2 mod | Furin inhibitor | NPY-Y1 antag | NPY-Y2 antag | KCC2 secondary | KCC2 bumet counter | KCC2 secondary2 | HEK counter1 | KCC2 retest ouab | HEK counter2
CCN(CC)S(=O)(=O)c1cccc(-c2n[nH]c(=S)n2/N=C/c2ccc(OC(F)F)cc2)c1 | n | n | n | n | n | n | x | x | x | x | x | x
CCc1nnc(NC(=O)C2CCCN(S(=O)(=O)c3ccccc3)C2)s1 (stereo unspecified) | n | n | x | n | n | n | u | n | n | n | n | n
Clc1ccc(Oc2nc(N3CCOCC3)nc(N3CCOCC3)n2)cc1 | n | n | 7.6 | n | n | n | n | n | n | n | n | u
CN(C)c1nc(=NCc2ccco2)ss1 | n | n | 45 | n | x | x | 0.037 | 0.06 | n | u | 0.052 | u
CC1C/C(=N/NC(=O)c2cccc(F)c2)c2ccc(O)cc2C1 (stereo unspecified) | n | n | x | n | n | n | x | x | x | x | x | x
CCc1c(C)[nH]c2ccccc2c1=O | n | n | 7.6 | n | n | n | n | u | n | n | n | n
O=C(NC(=O)c1ccncc1)NC(c1ccccc1)c1ccccc1 | n | n | -4.8 | n | n | n | n | n | n | u | n | n
CCN(CC)CCN1C(=O)C(=O)/C(=C(/O)c2ccc(OC)cc2)C1c1ccco1 (stereo unspecified) | n | n | 8.7 | n | n | n | n | 0.0057 | n | u | n | u
CCOC(=O)C1=NN(C(=O)c2ccco2)C2(CC2)C1 | n | n | n | n | n | n | x | x | x | x | x | x
